# In ChEMBL document CHEMBL1629528 (J Med Chem, 2010):
# Activity calls are given as the source filed them. The calls are words filed in the database; no cut-off is given here.
# What was measured:
# [1] = Clearance in Sprague-Dawley rat at 0.5 mg/kg, iv after 24 hrs; assay type: ADME, organism-based; design: dose 0.5 mg/kg, route intravenous; conditions: in vivo
# Summary of the method: (§1)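 Male Sprague-Dawley rats given 0.5 mg/kg iv (2 mL/kg, 2.5% DMSO in glucosate solution), n=3, cassette dosing; blood collected at intervals up to 24 h, protein precipitation and LC-MS/MS quantification.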
# [2] = in vivo; conditions: dog, po, 1 mg/kg
# [3] = in vivo; conditions: cynomolgus monkey, po, 10 mg/kg
# [4] = Half life in cynomolgus monkey at 1 mg/kg, iv; conditions: in vivo
# [5] = Half life in Sprague-Dawley rat at 0.5 mg/kg, iv after 24 hrs; assay type: ADME, organism-based; design: dose 0.5 mg/kg, route intravenous; conditions: in vivo; summary of the method: as §1
# [6] = Half life in dog at 0.5 mg/kg, iv; conditions: in vivo
# [7] = in vivo; conditions: dog, plasma, po, 10 mg/kg
# [8] = Clearance in cynomolgus monkey at 1 mg/kg, iv; conditions: in vivo
# [9] = in vivo; conditions: cynomolgus monkey, plasma, po, 10 mg/kg
# [10] = Solubility of the compound in simulated gastric fluid at pH 1.2 at 25 degC; assay type: physicochemical
# [11] = in vivo; conditions: dog, po, 10 mg/kg
# [12] = AUC (0 to infinity) in Sprague-Dawley rat at 1 mg/kg, po after 24 hrs; assay type: ADME, organism-based; design: time infinity, dose 1 mg/kg, route oral; conditions: plasma
# Summary of the method: (§2)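 Male Sprague-Dawley rats dosed po at 1 mg/kg (10 mL/kg, 1% DMSO in aqueous 0.5% methocel), n=3, as a cassette with other compounds; blood sampled at intervals up to 24 h and analysed by protein precipitation then LC-MS/MS.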
# [13] = Oral bioavailability in Sprague-Dawley rat at 1 mg/kg, po after 24 hrs; assay type: ADME, organism-based; conditions: in vivo; summary of the method: as §2
# [14] = Cmax in Sprague-Dawley rat at 1 mg/kg, po after 24 hrs; assay type: ADME, organism-based; design: dose 1 mg/kg, route oral; conditions: in vivo; summary of the method: as §2
# [15] = Solubility of the compound in water; assay type: physicochemical
# Summary of the method: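 Measured on the dihydrochloride salt form, dissolved in water.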
# [16] = Solubility of the compound in fed state simulated intestinal fluid at pH 5.5 at 25 degC; assay type: physicochemical
# Summary of the method: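 Solubility determined at 25 °C in fed state simulated intestinal fluid at pH 5.5.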
# [17] = Clearance in dog at 0.5 mg/kg, iv; conditions: in vivo
# [18] = tested on: Rattus norvegicus; assay: Inhibition of 8-OH-DPAT-induced hyperlocomotory activity in Sprague-Dawley rat administered orally 60 mins before 8-OH-DPATchallenge; assay type: functional; conditions: for ED50: po
# Summary of the method: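 Male Sprague-Dawley rats (250–350 g) dosed orally (5 mL/kg) at 0.03, 0.1 or 0.3 mg/kg or vehicle, 60 min before sc 8-OH-DPAT 0.2 mg/kg (2 mL/kg). Total distance travelled recorded by infrared sensors over 30 min immediately after; 8–9 rats per group.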
# [19] = in vivo; conditions: cynomolgus monkey, po, 10 mg/kg; remark: listed apart in the source
# [20] = Ratio of drug level in brain to blood in Sprague-Dawley rat after 1 hr; assay type: ADME, tissue-based; conditions: read-out: BBR
# Summary of the method: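 Male Sprague-Dawley rats dosed iv at 0.5 mg/kg (2.5% DMSO in glucosate), n=3, as a cassette. At 1 h, CO2 anaesthesia, blood taken by heart puncture and brain removed. Both matrices analysed by protein precipitation and LC-MS/MS.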
# [21] = molecular target: 5-hydroxytryptamine receptor 6 (Homo sapiens, UniProt P50406); assay: Binding affinity to human recombinant 5-HT6 receptor by radioligand displacement assay
# Chain of 5-hydroxytryptamine receptor 6 (P50406 whole entry): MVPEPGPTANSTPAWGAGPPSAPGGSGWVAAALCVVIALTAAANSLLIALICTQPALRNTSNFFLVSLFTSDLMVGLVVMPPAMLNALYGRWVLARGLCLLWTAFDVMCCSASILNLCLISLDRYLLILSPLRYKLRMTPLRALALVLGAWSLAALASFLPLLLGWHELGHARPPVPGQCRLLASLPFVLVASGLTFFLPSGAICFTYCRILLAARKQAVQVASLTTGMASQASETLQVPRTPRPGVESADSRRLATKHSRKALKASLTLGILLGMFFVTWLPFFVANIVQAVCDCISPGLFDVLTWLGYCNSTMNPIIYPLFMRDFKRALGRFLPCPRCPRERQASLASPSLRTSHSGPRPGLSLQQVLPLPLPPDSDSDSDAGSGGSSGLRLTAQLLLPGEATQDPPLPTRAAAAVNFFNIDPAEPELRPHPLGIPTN
# [22] = molecular target: T1, Cytochrome P450 3A4 (Homo sapiens, UniProt P08684); assay: Inhibition of CYP3A4 in human liver microsomes using nifedipine as probe
# T1 sequence (P08684 whole entry): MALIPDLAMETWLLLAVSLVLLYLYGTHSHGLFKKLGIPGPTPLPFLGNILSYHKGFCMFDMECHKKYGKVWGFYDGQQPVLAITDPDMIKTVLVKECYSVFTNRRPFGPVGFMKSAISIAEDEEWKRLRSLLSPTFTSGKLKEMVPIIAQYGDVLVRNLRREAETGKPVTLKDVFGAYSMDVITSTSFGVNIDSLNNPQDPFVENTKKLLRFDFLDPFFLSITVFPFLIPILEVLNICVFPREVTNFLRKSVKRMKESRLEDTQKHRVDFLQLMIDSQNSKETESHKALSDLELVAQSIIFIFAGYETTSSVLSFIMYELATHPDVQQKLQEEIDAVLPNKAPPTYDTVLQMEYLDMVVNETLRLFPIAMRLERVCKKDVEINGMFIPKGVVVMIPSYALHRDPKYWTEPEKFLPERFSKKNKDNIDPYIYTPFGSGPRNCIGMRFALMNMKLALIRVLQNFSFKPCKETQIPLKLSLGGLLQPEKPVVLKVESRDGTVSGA
# [23] = molecular target: Alpha-1A adrenergic receptor (Rattus norvegicus, UniProt P43140); assay: Inhibition of rat adrenergic alpha1A receptor
# [24] = Plasma protein binding in human at 1 ug/mL by equilibrium dialysis method
# [25] = molecular target: T1, Cytochrome P450 3A4; assay: Inhibition of CYP3A4 in human liver microsomes using atorvastatin as probe
# [26] = molecular target: Cytochrome P450 1A2 (Homo sapiens, UniProt P05177); assay: Inhibition of human recombinant CYP1A2
# [27] = molecular target: Alpha-1B adrenergic receptor (Rattus norvegicus, UniProt P15823); assay: Inhibition of rat adrenergic Alpha-1B receptor
# [28] = Protein binding in rat plasma at 1 ug/mL by equilibrium dialysis method
# [29] = molecular target: Cytochrome P450 2D6 (Homo sapiens, UniProt P10635); assay: Inhibition of human recombinant CYP2D6
# [30] = molecular target: Cytochrome P450 2C19 (Homo sapiens, UniProt P33261); assay: Inhibition of human recombinant CYP219
# [31] = molecular target: T2, 5-hydroxytryptamine receptor 2C (Homo sapiens, UniProt P28335); assay: Binding affinity to human recombinant 5-HT2C receptor by radioligand displacement assay
# T2 sequence (P28335 whole entry): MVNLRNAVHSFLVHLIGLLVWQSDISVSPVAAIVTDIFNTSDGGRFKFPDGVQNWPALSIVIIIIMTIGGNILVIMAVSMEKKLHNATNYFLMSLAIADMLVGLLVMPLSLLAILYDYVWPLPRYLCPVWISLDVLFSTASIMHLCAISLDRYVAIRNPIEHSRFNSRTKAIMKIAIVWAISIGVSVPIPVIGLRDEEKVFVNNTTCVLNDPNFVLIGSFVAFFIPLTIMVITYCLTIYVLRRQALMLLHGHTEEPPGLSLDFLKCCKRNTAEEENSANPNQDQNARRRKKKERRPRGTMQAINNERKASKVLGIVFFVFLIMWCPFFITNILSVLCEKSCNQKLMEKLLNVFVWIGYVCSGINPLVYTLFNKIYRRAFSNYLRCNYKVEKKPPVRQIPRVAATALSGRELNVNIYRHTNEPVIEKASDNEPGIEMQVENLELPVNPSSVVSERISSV
# [32] = Plasma protein binding in dog at 1 ug/mL by equilibrium dialysis method
# [33] = molecular target: T1, Cytochrome P450 3A4; assay: Inhibition of CYP3A4 in human liver microsomes using midazolam as probe
# [34] = molecular target: Voltage-gated inwardly rectifying potassium channel KCNH2 (Homo sapiens, UniProt Q12809); assay: Displacement of [3H]dofetilide from human ERG by SPA
# Chain of Voltage-gated inwardly rectifying potassium channel KCNH2 (Q12809 whole entry): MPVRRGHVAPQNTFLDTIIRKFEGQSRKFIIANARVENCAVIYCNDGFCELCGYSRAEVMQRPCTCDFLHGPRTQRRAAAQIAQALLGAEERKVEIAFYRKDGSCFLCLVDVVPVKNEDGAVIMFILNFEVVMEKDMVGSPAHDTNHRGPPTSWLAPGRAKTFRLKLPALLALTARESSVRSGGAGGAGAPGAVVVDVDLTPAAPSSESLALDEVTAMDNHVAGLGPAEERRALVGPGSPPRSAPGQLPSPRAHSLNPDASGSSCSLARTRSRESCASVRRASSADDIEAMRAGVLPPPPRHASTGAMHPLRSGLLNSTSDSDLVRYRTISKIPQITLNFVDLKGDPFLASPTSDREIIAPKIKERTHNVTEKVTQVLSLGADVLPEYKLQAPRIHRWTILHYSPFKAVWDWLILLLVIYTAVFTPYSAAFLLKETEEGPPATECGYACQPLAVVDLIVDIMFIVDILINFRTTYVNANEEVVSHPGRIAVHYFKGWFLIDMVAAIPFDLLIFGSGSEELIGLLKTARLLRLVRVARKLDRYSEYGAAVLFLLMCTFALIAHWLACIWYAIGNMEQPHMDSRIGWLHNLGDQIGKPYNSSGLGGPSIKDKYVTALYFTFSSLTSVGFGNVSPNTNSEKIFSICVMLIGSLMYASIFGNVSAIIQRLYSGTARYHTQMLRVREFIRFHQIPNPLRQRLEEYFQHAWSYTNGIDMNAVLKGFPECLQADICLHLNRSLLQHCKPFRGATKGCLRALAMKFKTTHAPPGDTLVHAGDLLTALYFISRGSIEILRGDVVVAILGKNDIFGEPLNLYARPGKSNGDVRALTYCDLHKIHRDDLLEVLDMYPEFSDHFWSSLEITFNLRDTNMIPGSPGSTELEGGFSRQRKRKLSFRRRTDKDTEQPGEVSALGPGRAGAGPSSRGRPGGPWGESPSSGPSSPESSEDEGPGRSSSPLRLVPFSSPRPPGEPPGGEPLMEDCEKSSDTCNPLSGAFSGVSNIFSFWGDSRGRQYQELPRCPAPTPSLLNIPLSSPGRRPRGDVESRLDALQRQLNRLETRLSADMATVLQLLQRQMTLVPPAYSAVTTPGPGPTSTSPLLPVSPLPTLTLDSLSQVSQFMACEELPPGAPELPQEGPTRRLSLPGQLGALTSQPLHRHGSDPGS
# [35] = molecular target: T1, Cytochrome P450 3A4; assay: Inhibition of human recombinant CYP3A4
# [36] = molecular target: Cytochrome P450 2C9 (Homo sapiens, UniProt P11712); assay: Inhibition of human recombinant CYP2C9
# [37] = molecular target: T3, 5-hydroxytryptamine receptor 1D (Homo sapiens, UniProt P28221); assay: Intrinsic activity at human recombinant 5-HT1D receptor expressed in CHO cells by [S35]GTPgammaS binding assay relative to 5-HT; assay type: functional, cell-based
# T3 sequence (P28221 whole entry): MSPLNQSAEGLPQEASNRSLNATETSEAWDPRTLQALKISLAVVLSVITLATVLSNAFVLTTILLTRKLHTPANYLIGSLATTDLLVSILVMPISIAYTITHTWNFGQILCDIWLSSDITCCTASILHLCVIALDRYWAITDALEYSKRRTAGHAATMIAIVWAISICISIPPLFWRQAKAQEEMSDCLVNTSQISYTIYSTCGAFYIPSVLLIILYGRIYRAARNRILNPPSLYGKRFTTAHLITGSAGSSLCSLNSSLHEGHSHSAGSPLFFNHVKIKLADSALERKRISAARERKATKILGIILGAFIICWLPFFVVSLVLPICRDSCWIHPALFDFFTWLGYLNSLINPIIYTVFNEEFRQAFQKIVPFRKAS
# Summary of the method: (§3)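 [35S]-GTPγS binding in membranes from 10^6 cells (HEK293 for 5-HT1A; CHO for 5-HT1B, 5-HT1D), preincubated 30 min at 30 °C with compound in 20 mM HEPES pH 7.4, 3 mM MgCl2, 100 mM NaCl, 10 μM GDP, 0.2 mM ascorbate. 100 pM [35S]-GTPγS added, 30 min more at 30 °C; nonspecific with 20 μM GTPγS; filtration and scintillation counting.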
# [38] = molecular target: D(3) dopamine receptor (Homo sapiens, UniProt P35462); assay: Binding affinity to human recombinant dopamine D3 receptor by radioligand displacement assay
# Chain of D(3) dopamine receptor (P35462 whole entry): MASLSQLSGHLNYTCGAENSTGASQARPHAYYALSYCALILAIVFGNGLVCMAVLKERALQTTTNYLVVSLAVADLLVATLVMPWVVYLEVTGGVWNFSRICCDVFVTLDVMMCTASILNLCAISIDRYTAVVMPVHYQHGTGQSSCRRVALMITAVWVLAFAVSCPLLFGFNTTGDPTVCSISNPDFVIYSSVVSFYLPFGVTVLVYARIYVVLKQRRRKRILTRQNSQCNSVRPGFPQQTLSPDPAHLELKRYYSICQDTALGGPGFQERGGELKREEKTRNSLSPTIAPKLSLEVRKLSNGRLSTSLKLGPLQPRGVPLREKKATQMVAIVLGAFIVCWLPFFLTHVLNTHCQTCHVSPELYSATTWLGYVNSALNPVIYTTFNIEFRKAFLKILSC
# [39] = molecular target: T4, 5-hydroxytryptamine receptor 1B (Homo sapiens, UniProt P28222); assay: Displacement of [3H]5-HT from human recombinant 5-HT1B receptor expressed in CHO cells; assay type: cell-based
# T4 sequence (P28222 whole entry): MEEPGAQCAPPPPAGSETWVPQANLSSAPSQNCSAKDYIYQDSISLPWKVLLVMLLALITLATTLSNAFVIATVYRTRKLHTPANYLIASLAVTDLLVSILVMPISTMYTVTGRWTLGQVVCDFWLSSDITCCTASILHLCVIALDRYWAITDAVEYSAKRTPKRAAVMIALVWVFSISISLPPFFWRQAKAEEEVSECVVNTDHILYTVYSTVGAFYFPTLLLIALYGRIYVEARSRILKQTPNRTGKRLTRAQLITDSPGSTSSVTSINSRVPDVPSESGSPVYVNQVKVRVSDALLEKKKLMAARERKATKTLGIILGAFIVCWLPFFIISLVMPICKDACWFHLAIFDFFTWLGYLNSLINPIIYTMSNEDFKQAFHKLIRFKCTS
# [40] = molecular target: Sodium-dependent serotonin transporter (Rattus norvegicus, UniProt P31652); assay: Inhibition of [3H]5-HT uptake at SERT in rat cortical synaptosomes; assay type: subcellular, Brain
# Chain of Sodium-dependent serotonin transporter (P31652 whole entry): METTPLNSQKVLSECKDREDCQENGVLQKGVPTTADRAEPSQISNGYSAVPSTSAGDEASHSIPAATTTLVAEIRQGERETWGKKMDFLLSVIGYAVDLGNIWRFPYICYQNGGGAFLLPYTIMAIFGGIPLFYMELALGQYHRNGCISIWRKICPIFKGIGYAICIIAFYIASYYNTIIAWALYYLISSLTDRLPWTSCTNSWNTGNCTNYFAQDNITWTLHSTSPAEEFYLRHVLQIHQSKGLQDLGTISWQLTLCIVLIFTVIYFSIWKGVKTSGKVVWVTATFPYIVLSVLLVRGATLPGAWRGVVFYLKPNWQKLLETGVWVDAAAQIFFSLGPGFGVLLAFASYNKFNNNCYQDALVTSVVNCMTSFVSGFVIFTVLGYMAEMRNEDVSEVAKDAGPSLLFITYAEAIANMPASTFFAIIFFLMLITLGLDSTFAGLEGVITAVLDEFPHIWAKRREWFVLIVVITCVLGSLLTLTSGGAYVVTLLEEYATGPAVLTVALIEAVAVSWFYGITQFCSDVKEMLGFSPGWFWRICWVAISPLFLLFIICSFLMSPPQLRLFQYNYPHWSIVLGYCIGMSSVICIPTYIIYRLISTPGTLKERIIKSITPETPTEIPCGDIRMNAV
# [41] = molecular target: T5, 5-hydroxytryptamine receptor 1A (Homo sapiens, UniProt P08908); assay: Displacement of [3H]WAY100635 from human recombinant 5-HT1A receptor expressed in CHO cells; assay type: cell-based
# T5 sequence (P08908 whole entry): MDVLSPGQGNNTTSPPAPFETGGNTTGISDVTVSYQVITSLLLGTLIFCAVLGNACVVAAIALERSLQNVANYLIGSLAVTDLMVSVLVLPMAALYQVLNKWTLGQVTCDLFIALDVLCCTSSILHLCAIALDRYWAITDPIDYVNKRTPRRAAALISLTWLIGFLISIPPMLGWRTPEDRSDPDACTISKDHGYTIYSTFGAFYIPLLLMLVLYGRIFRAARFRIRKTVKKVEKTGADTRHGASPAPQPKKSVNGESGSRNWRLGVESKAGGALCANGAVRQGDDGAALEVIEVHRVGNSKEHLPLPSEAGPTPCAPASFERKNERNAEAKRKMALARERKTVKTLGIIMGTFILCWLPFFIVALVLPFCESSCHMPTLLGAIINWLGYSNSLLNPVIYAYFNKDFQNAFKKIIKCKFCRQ
# [42] = molecular target: 5-hydroxytryptamine receptor 2B (Homo sapiens, UniProt P41595); assay: Binding affinity to human recombinant 5-HT2B receptor by radioligand displacement assay
# [43] = molecular target: D(2) dopamine receptor (Homo sapiens, UniProt P14416); assay: Binding affinity to human recombinant dopamine D2 receptor by radioligand displacement assay
# Chain of D(2) dopamine receptor (P14416 whole entry): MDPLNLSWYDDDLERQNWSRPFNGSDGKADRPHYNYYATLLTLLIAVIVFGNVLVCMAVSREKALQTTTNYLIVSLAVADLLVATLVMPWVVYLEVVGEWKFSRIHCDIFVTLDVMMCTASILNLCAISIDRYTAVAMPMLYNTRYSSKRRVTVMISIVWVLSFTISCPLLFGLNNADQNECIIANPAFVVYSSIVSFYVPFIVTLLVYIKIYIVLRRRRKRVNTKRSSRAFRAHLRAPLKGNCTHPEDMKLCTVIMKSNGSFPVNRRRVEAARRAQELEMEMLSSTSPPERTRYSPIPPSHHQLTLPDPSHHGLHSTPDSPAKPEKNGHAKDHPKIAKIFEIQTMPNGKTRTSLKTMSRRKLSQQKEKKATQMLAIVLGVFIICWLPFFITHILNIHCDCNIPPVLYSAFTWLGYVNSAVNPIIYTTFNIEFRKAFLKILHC
# [44] = molecular target: T6, 5-hydroxytryptamine receptor 1A (Homo sapiens) (UniProt P08908); assay: Intrinsic activity at human recombinant 5-HT1A receptor expressed in HEK293 cells by [S35]GTPgammaS binding assay relative to 5-HT; assay type: functional, cell-based; summary of the method: as §3
# T6 sequence (whole entry): T5 sequence (P08908 whole entry)
# [45] = molecular target: 5-hydroxytryptamine receptor 7 (Homo sapiens, UniProt P34969); assay: Binding affinity to human recombinant 5-HT7 receptor by radioligand displacement assay
# [46] = molecular target: T3, 5-hydroxytryptamine receptor 1D; assay: Displacement of [3H]5-HT from human recombinant 5-HT1D receptor expressed in CHO cells; assay type: cell-based
# [47] = molecular target: 5-hydroxytryptamine receptor 2A (Homo sapiens, UniProt P28223); assay: Binding affinity to human recombinant 5-HT2A receptor by radioligand displacement assay
# Chain of 5-hydroxytryptamine receptor 2A (P28223 whole entry): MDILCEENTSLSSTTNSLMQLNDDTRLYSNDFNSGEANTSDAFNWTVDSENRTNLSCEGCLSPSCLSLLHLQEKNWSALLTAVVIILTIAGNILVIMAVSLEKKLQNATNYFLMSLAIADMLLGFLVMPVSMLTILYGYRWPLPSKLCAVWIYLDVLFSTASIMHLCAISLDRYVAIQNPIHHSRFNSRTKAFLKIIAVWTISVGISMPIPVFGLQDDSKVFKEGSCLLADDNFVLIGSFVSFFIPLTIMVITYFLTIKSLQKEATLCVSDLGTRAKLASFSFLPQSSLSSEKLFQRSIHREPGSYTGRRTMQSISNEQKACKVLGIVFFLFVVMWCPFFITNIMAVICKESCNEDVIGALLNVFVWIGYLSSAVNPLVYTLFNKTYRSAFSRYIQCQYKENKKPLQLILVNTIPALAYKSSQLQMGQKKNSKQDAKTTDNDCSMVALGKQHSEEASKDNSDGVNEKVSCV
# [48] = molecular target: T4, 5-hydroxytryptamine receptor 1B; assay: Intrinsic activity at human recombinant 5-HT1B receptor expressed in CHO cells by [S35]GTPgammaS binding assay relative to 5-HT; assay type: functional, cell-based; summary of the method: as §3
# [49] = molecular target: T3, 5-hydroxytryptamine receptor 1D; assay: Inverse agonist activity at human recombinant 5-HT1D receptor expressed in CHO cells by [S35]GTPgammaS binding assay; assay type: functional, cell-based; summary of the method: as §3
# [50] = molecular target: T4, 5-hydroxytryptamine receptor 1B; assay: Inverse agonist activity at human recombinant 5-HT1B receptor expressed in CHO cells by [S35]GTPgammaS binding assay; assay type: functional, cell-based; summary of the method: as §3
# [51] = molecular target: T6, 5-hydroxytryptamine receptor 1A (Homo sapiens); assay: Inverse agonist activity at human recombinant 5-HT1A receptor expressed in HEK293 cells by [S35]GTPgammaS binding assay; assay type: functional, cell-based; summary of the method: as §3
Compound,clearance [1] [mL/min/kg],half-life [5] [h],solubility [10] [µg/mL],AUC(0-inf) [12] [ng·h/mL],bioavailability [13] [%],Cmax [14] [ng/mL],solubility [15] [µg/mL],solubility [16] [µg/mL],ED50 [18] [mg/kg],Kp at 1 h [20],Ki [21] [nM],Ki [31] [nM],Ki [34] [nM],Ki [38] [nM],Ki [39] [nM],Ki [40] [nM],Ki [41] [nM],Ki [42] [nM],Ki [43] [nM],Intrinsic activity [44],other results
Cc1ccc2c(N3CCN(CCc4cccc(N5CCNC5=O)c4)CC3)cccc2n1.Cl.Cl,11,3.2,> 10000,889,58,122,> 10000,500,0.03,0.5,,,,,,,,,,,bioavailability [2]: 6%; Cmax [3]: 1390 ng/mL; half-life [4]: 5.3 h; half-life [6]: 0.8 h; AUC(0-inf) [7]: 2550 ng·h/mL; clearance [8]: 25 mL/min/kg; AUC(0-inf) [9]: 4220 ng·h/mL; Cmax [11]: 1300 ng/mL; clearance [17]: 60 mL/min/kg; bioavailability [19]: 63%
Cc1ccc2c(N3CCN(CCc4cccc(N5CCNC5=O)c4)CC3)cccc2n1 [GSK163090],,,,,,,,,,,> 5010,1580,12600,,,,,,,,IC50 [22]: 21000 nM; IC50 [23]: 25.1 nM; fraction unbound at 1 ug/mL [24]: 0.041; IC50 [25]: 21000 nM; IC50 [26]: 96000 nM; IC50 [27]: 25.1 nM; fraction unbound at 1 ug/mL [28]: 0.041; IC50 [29]: 86000 nM; IC50 [30]: 76000 nM; fraction unbound at 1 ug/mL [32]: 0.045; IC50 [33]: 21000 nM; IC50 [35]: 67000 nM; IC50 [36]: 60000 nM
Cc1ccc2c(N3CCN(CCc4cccc(NC(=O)Nc5ccccc5)c4)CC3)cccc2n1,,,,,,,,,,,316,> 10000,316,31.6,3.16,2000,3.98,> 6310,79.4,0,Intrinsic activity [37]: 0; Ki [45]: 79.4 nM; Ki [46]: 0.316 nM; Ki [47]: > 6310 nM; Intrinsic activity [48]: 0
Cc1ccc2c(N3CCN(CCc4cccc(NC(=O)c5ccccc5)c4)CC3)cccc2n1,,,,,,,,,,,> 1000,794,50.1,100,2.51,2000,1,126,398,,Activity [49]: Active; Activity [50]: Active; Ki [45]: 79.4 nM; Ki [46]: 0.316 nM; Ki [47]: 79.4 nM; Activity [51]: Active
Cc1ccc2c(N3CCN(CCc4cccc(NS(C)(=O)=O)c4)CC3)cccc2n1,,,,,,,,,,,,,,,,,,,,0,Activity [49]: Active; Intrinsic activity [48]: 0.1; inhibition [18]: Dose-dependent effect
Cc1ccc2c(N3CCN(CCc4cccc(NS(C)(=O)=O)c4)CC3)cccc2n1.Cl.Cl,7,3.9,> 10000,1450,56,243,> 10000,600,1,0.5,,,,,,,,,,,
